Data: article PMC2913304 (Pharmaceutical research, 2008)
Read-outs that look alike come from different tables or passages of the source. Blank lines part the entries; values can stand above or below the molecule they belong to. Non-standard residues stand in square brackets, D forms with d. Residues, ends and D or L forms follow the SMILES beside them. Sar = CNCC(=O)O

Key:
SKPT cells [1] = experiment: Effect of potential inhibitors on apical uptake of carnosine; type: in vitro ADME, rat; conditions: 15-min uptake, apical pH 6.0; for reduction of apical uptake of carnosine: inhibitor 1 and 2 mM
Outline: (§1)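 Measured 15-min uptake at 37°C of [3H]substrate (with [14C]mannitol correction) from the apical or basolateral side, co-incubated with or without test compounds (PEPT2 and PHT1 substrates, unlabelled substrate, a cephalosporin). Apical buffer was pH 6.0 and basolateral pH 7.4. Test compounds were 1 mM for basolateral uptake. Results were compared with control by ANOVA and Dunnett's test. n=3–6.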

SKPT cells [2] = experiment: Effect of potential inhibitors on basolateral uptake of carnosine; type: in vitro ADME, rat; conditions: inhibitor 1 mM; 15-min uptake, basolateral pH 7.4
Outline: as §1

SKPT cells [3] = conditions: cited from earlier work
SKPT cells [4] = experiment: Efflux studies after 2 hr apical preloading of SKPT monolayers; type: in vitro ADME, rat
Outline: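 Monolayers loaded apically with 10 µM [3H]substrate and [14C]mannitol for 2 h at 37°C, then washed four times with ice-cold buffer. Substrate-free buffer was added to both sides (apical pH 6.0, basolateral pH 7.4) at 37°C. Apical (100 µl) and basolateral (300 µl) samples were taken at set times and replaced. Radioactivity is expressed as percent of cell content after loading. n=3–5.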

basolateral transporter = experiment: Concentration-dependent basolateral uptake of carnosine; type: in vitro ADME, rat
PEPT2 [5] = target: T1, PEPT2 (Rattus norvegicus, UniProt Q63424); conditions: read-out: Km, PEPT2-mediated uptake; rat choroid plexus whole tissue; cited from earlier work
T1 sequence (Q63424 1-729): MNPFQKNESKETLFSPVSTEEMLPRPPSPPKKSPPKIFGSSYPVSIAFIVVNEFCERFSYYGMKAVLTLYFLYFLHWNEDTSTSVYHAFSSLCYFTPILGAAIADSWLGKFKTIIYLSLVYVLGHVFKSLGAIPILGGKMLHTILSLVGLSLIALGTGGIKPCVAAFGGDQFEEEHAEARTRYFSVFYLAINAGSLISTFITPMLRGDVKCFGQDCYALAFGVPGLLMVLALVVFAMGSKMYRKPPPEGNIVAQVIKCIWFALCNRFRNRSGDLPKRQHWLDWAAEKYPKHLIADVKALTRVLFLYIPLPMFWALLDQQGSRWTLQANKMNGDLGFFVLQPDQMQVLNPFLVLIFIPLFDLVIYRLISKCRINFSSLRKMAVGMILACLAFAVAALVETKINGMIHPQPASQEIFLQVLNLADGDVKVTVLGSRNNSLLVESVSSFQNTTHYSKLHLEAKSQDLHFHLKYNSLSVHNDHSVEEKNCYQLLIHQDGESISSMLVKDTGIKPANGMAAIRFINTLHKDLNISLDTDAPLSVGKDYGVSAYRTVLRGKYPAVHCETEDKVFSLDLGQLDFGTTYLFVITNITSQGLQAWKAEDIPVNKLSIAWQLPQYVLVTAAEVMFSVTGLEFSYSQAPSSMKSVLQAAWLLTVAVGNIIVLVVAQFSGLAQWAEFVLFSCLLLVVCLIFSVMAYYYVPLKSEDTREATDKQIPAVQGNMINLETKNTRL

SKPT cells [6] = experiment: Carnosine transepithelial transport across SKPT cell monolayers; type: in vitro ADME, rat; conditions: 10 µM in donor compartment, slope of transport vs time
Outline: (§2)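 Filter-grown SKPT monolayers with apical pH 6.0 (MES/Tris) and basolateral pH 7.4 (HEPES/Tris) buffers at 37°C. 10 µM [3H]substrate with [14C]mannitol was placed in the apical or basolateral donor side. Receiver aliquots were taken over time for scintillation counting. Paracellular flux was corrected with mannitol, and clearances were obtained from flux relative to the 10 µM donor concentration. n=3–5.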

[7] = as above; type: in vitro ADME, rat; conditions: rat, basolateral-to-apical transcellular flux relative to apical-to-basolateral flux, 10 µM carnosine
Outline: as §2

PEPT2 [8] = target: T1, PEPT2; conditions: read-out: Km, PEPT2-mediated uptake; rat neonatal astrocytes; cited from earlier work
[9] = system: rat choroid plexus primary cell cultures; conditions: cited from earlier work
PEPT2 [10] = target: T1, PEPT2; experiment: Concentration-dependent apical uptake of carnosine; type: in vitro ADME; conditions: 1–500 µM carnosine, 15-min uptake, pH 6.0
[11] = pKa and fractional ionization of carnosine; type: physicochemical
SKPT cells [12] = experiment: Carnosine intracellular accumulation; type: in vitro ADME, rat
Outline: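 Rat kidney proximal tubule cells (SV40-transformed) grown on collagen-coated filter inserts and used 4 days after seeding, with no antibiotics for the final 24 h and monolayer resistance checked. Cells were preincubated 10 min at 37°C with apical pH 6.0 and basolateral pH 7.4 buffer. 10 µM [3H]substrate plus [14C]mannitol was added to one side, 37°C timed incubations. Cells washed with ice-cold buffer, solubilised (NaOH/SDS), counted. Values normalised to protein and mannitol-corrected. Concentration ratio used intracellular volume from 3-O-methyl-D-glucose uptake (1–10 mM, 300 min, phloridzin). n=3–5.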

SKPT cells [13] = experiment: Cellular compartment model: influx and efflux clearances of carnosine; type: in vitro ADME, rat
Outline: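 A three-compartment (apical, cellular, basolateral) mass-balance model gave influx and efflux clearances (µl/min/mg protein). Transepithelial clearances came from 10 µM donor flux experiments. Each influx clearance equals the transcellular clearance divided by the steady-state fraction effluxed to the opposite compartment. These fractions came from efflux studies after 2 h apical loading.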

SKPT cells [14] = experiment: Substrate stability studies in SKPT compartments; type: in vitro ADME, rat
Outline: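 10 µM [3H]substrate applied apically or basolaterally (apical pH 6.0, basolateral pH 7.4) for 5–300 min at 37°C. Donor and receiver media were collected. Cells were washed, sonicated in water, extracted with an equal volume of acetonitrile, and centrifuged at 14,000 g for 10 min at 4°C. Reversed-phase C18 HPLC used isocratic 0.1 M NaH2PO4/0.075% heptafluorobutyric acid at 1 ml/min. Stability was taken from recovery and histidine appearance. n=3.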

SKPT cells [15] = experiment: Proton; type: in vitro ADME, rat; conditions: 15-min uptake, 10 µM, donor pH 5.5 to 7.4, basolateral pH 7.4
Outline: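 The donor-side pH was varied from 5.5 to 7.4 while the opposite side was held at pH 7.4 (apical uptake) or pH 6.0 (basolateral uptake). Uptake of 10 µM [3H]substrate was measured over 15 min at 37°C. Values were compared with pH 7.4 by ANOVA and Dunnett's test. n=3–6.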

[16] = substrate: NCCC(=O)N[C@@H](Cc1cnc[nH]1)C(=O)O; experiment: Concentration-dependent apical uptake of carnosine; type: in vitro ADME, rat; conditions: other: 1–500 µM carnosine, 15-min uptake, pH 6.0, 37.0 °C
[17] = at 60 min, after 2 hr apical preloading with 10 µM
[18] = single exponential fit of efflux-time profile

Molecule: CN(CC(=O)O)C(=O)CN [GlySar, glycylsarcosine] (H-Gly-[Sar]-OH)
reduction of apical uptake of carnosine (SKPT cells [1]): 90%
reduction of basolateral uptake of carnosine (SKPT cells [2]): 90–99%
apical uptake relative to basolateral uptake (SKPT cells [3]; ref 37): about 5 ×
apical uptake relative to basolateral uptake (SKPT cells [3]; ref 38): about 3.5 ×
apical-to-basolateral transepithelial flux higher than reverse flux (SKPT cells [3]; ref 38): 28%

cell-to-apical efflux relative to cell-to-basolateral efflux (SKPT cells [4]; SKPT cells): about 10 times
carnosine effluxed from cell to apical compartment (SKPT cells [4]; [17]): about 40%
carnosine effluxed from cell to basolateral compartment (SKPT cells [4]; [17]): about 4%
fefflux.A (fraction effluxed to apical compartment at steady state) (SKPT cells [4]; single exponential fit): 0.66
fefflux.B (fraction effluxed to basolateral compartment at steady state) (SKPT cells [4]; single exponential fit): 0.047
carnosine effluxed from cellular to apical compartment at steady state (SKPT cells [4]; [18]): 66%
carnosine effluxed to basolateral compartment at steady state (SKPT cells [4]; [18]): 4.7%
A-to-B transepithelial rate (SKPT cells [6]): 1.99 pmol/min/mg protein
B-to-A transepithelial rate (SKPT cells [6]): 3.74 pmol/min/mg protein
efflux ratio at 10 µM [7]: ~2
Vmax, apical membrane uptake (PEPT2 [10]): 659±27 pmol/mg/15min
ionized (NH3+) at pH 5.5 ([11]; pH 5.5): 95%
ionized (NH3+) at pH 6.5 ([11]; pH 6.5): 65%
ionized (NH3+) at pH 7.4 ([11]; pH 7.4): 15–20%
time over which uptake was linear, apical surface (SKPT cells [12]; 10 µM carnosine): 60 min
time over which uptake was linear, basolateral surface (SKPT cells [12]; 10 µM carnosine): 30 min
basolateral uptake plateau value (SKPT cells [12]; 10 µM carnosine introduced from basolateral compartment): 15 pmol/mg protein
apical uptake plateau value (SKPT cells [12]; 10 µM carnosine, at 180–300 min): approximately 220 pmol/mg protein
intracellular to extracellular concentration ratio, basolateral introduction (SKPT cells [12]; 10 µM extracellular): 0.8
intracellular to extracellular concentration ratio, apical introduction (SKPT cells [12]; 10 µM extracellular, intracellular volume 2.0 µl/mg protein): 11
CLBC/CLCA ratio (SKPT cells [13]): 0.8
CLBC/CLCB ratio (SKPT cells [13]): 32
CLCB/CLAC ratio (SKPT cells [13]): 0.004
stability in donor compartment (SKPT cells [14]; apical or basolateral donor side, up to 300 min of incubation): remained intact
intact in intracellular compartment at 60 min (SKPT cells [14]; intracellular compartment, 60 min): about 87%
intact in intracellular compartment at 300 min (SKPT cells [14]; intracellular compartment, 300 min): 81%
intact in intracellular compartment, first 15 min (SKPT cells [14]; intracellular compartment, first 15 min of incubation): > 94%
pH of maximal apical uptake (SKPT cells [15]): 6.5
Molecule: NCCC(=O)N[C@@H](Cc1cnc[nH]1)C(=O)O [carnosine, β-alanyl-L-histidine]
reduction of apical uptake of carnosine (SKPT cells [1]): 96%
reduction of basolateral uptake of carnosine (SKPT cells [2]): 90–99%
Vmax, basolateral membrane uptake (basolateral transporter; 1–500 µM carnosine, 15-min uptake, pH 7.4): 27.4±1.3 pmol/mg/15min
lower affinity of basolateral transporter compared to apical transporter (basolateral transporter; Km comparison): 2 fold
lower capacity of basolateral transporter compared to apical transporter (basolateral transporter; Vmax comparison): 24 fold
Km (PEPT2 [5]): 39 µM
Km (PEPT2 [8]): 43 µM
apical efflux relative to basolateral efflux [9]: about 4 times
intracellular to extracellular concentration ratio [9]: approximately 135

Molecule: CC1=C(C(=O)O)N2C(=O)[C@@H](NC(=O)[C@H](N)c3ccc(O)cc3)[C@H]2SC1 [cefadroxil]
reduction of basolateral uptake of carnosine (SKPT cells [2]): 90–99%

Molecule: N[C@@H](Cc1c[nH]cn1)C(=O)O [histidine, L-histidine]
effect on apical uptake of carnosine (SKPT cells [1]; inhibitor 1, 2 and 5 mM): unaffected
effect on basolateral uptake of carnosine (SKPT cells [2]): unaffected

B1: PEPT2 (Rattus norvegicus) (protein)
chain: MNPFQKNESKETLFSPVSTEEMLPRPPSPPKKSPPKIFGSSYPVSIAFIVVNEFCERFSYYGMKAVLTLYFLYFLHWNEDTSTSVYHAFSSLCYFTPILGAAIADSWLGKFKTIIYLSLVYVLGHVFKSLGAIPILGGKMLHTILSLVGLSLIALGTGGIKPCVAAFGGDQFEEEHAEARTRYFSVFYLAINAGSLISTFITPMLRGDVKCFGQDCYALAFGVPGLLMVLALVVFAMGSKMYRKPPPEGNIVAQVIKCIWFALCNRFRNRSGDLPKRQHWLDWAAEKYPKHLIADVKALTRVLFLYIPLPMFWALLDQQGSRWTLQANKMNGDLGFFVLQPDQMQVLNPFLVLIFIPLFDLVIYRLISKCRINFSSLRKMAVGMILACLAFAVAALVETKINGMIHPQPASQEIFLQVLNLADGDVKVTVLGSRNNSLLVESVSSFQNTTHYSKLHLEAKSQDLHFHLKYNSLSVHNDHSVEEKNCYQLLIHQDGESISSMLVKDTGIKPANGMAAIRFINTLHKDLNISLDTDAPLSVGKDYGVSAYRTVLRGKYPAVHCETEDKVFSLDLGQLDFGTTYLFVITNITSQGLQAWKAEDIPVNKLSIAWQLPQYVLVTAAEVMFSVTGLEFSYSQAPSSMKSVLQAAWLLTVAVGNIIVLVVAQFSGLAQWAEFVLFSCLLLVVCLIFSVMAYYYVPLKSEDTREATDKQIPAVQGNMINLETKNTRL
Km [16]: 49 ± 8 µM
